Reference: ChEMBL document CHEMBL4184147, “Polyphenolic Phytochemicals in Cancer Prevention and Therapy: Bioavailability versus Bioefficacy” (J Med Chem, 2017)
pIC50: −log10 of the molar value.

How the values were obtained:
NCI-H460 [1] = test: Cytotoxicity against human NCI-H460 cells assessed as decrease in cell viability after 48 hrs by MTT assay; type: functional, cell-based; settings: NCI-H460, 48 h
BXPC-3 [2] = test: Cytotoxicity against human BxPC3 cells assessed as decrease in cell viability after 48 hrs by MTT assay; type: functional, cell-based; settings: BXPC-3, 48 h
PANC-1 [3] = test: Cytotoxicity against human PANC1 cells assessed as decrease in cell viability after 48 hrs by MTT assay; type: functional, cell-based; settings: PANC-1, 48 h
[4] = Cytotoxicity against human MML1 cells assessed as decrease in cell viability after 48 hrs by MTT assay; type: functional, cell-based
SK-MEL-2 [5] = test: Cytotoxicity against human SK-MEL-2 cells assessed as decrease in cell viability after 48 hrs by MTT assay; type: functional, cell-based; settings: SK-MEL-2, 48 h
MDA-MB-231 [6] = test: Cytotoxicity against human MDA-MB-231 cells assessed as cell viability at 34 uM after 48 hrs by MTT assay; type: functional; settings: MDA-MB-231, 48 h, read-out: Activity
T47D [7] = test: Cytotoxicity against human T47D cells assessed as cell viability at 34 uM after 48 hrs by MTT assay; type: functional; settings: read-out: Activity
HT-29 [8] = test: Cytotoxicity against human HT-29 cells assessed as cell viability at 34 uM after 48 hrs by MTT assay; type: functional; settings: HT-29, 48 h, read-out: Activity
BXPC-3 [9] = test: Cytotoxicity against human BxPC3 cells assessed as cell viability at 34 uM after 48 hrs by MTT assay; type: functional; settings: BXPC-3, 48 h, read-out: Activity
PANC-1 [10] = test: Cytotoxicity against human PANC1 cells assessed as cell viability at 34 uM after 48 hrs by MTT assay; type: functional; settings: PANC-1, 48 h, read-out: Activity
[11] = Cytotoxicity against human MML1 cells assessed as cell viability at 34 uM after 48 hrs by MTT assay; type: functional; settings: read-out: Activity
SK-MEL-2 [12] = test: Cytotoxicity against human SK-MEL-2 cells assessed as cell viability at 34 uM after 48 hrs by MTT assay; type: functional; settings: SK-MEL-2, 48 h, read-out: Activity
U-87 MG [13] = test: Cytotoxicity against human U87 cells assessed as cell viability at 34 uM after 48 hrs by MTT assay; type: functional, U-87MG ATCC; settings: read-out: Activity
LN-229 [14] = test: Cytotoxicity against human LN229 cells assessed as cell viability at 34 uM after 48 hrs by MTT assay; type: functional; settings: LN-229, 48 h, read-out: Activity
[15] = Cmax in mouse at 10 mg/kg, iv by LC-MS/MS method; type: ADME, organism-based; parameters: dose 10 mg/kg, route intravenous; settings: in vivo
In short: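 Mouse iv dosing used polyphenol dissolved in DMSO:ethanol (2:1), with total injected volume never above 30 μL. Plasma levels were measured by previously described methods.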

[16] = Tmax in mouse at 10 mg/kg, iv by LC-MS/MS method; type: ADME, organism-based; settings: in vivo
In short: (§1)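 For IV dosing, compound dissolved in DMSO:ethanol (2:1), total volume no more than 30 μL. For oral dosing, compound given in a self-microemulsifying delivery system (60% surfactant, emulsifier OP:Cremophor EL 1:1; 30% PEG 400; 10% ethyl oleate), total volume no more than 100 μL. Plasma levels measured by previously described methods.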

[17] = Plasma concentration in mouse at 100 mg/kg, po at 60 mins by LC-MS/MS method; type: ADME, organism-based; in short: as §1
[18] = Plasma concentration in mouse at 10 mg/kg, iv at 60 mins by LC-MS/MS method; type: ADME, organism-based; in short: as §1
[19] = Cmax in mouse at 100 mg/kg, po by HPLC method; type: ADME, organism-based; parameters: dose 100 mg/kg, route oral; settings: in vivo
In short: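 For oral dosing, polyphenol was dissolved in a self-microemulsifying delivery system: 60% surfactant (emulsifier OP:Cremophor EL 1:1), 30% cosurfactant (PEG 400) and 10% oil (ethyl oleate). Total volume given was never above 100 μL. Plasma levels were quantified by previously described methods.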

[20] = Tmax in mouse at 100 mg/kg, po by HPLC method; type: ADME, organism-based; settings: in vivo
In short: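 Given orally in a self-microemulsifying delivery system (60% surfactant, emulsifier OP:Cremophor EL 1:1; 30% PEG 400 cosurfactant; 10% ethyl oleate oil), total volume no more than 100 μL. Plasma levels measured by previously described methods.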

A-375 = test: Cytotoxicity against human A375 cells assessed as decrease in cell viability at 20 uM after 48 hrs by SRB method relative to control; type: functional
A549 [21] = test: Cytotoxicity against human A549 cells assessed as decrease in cell viability at 20 uM after 48 hrs by SRB method relative to control; type: functional
HT-29 [22] = test: Cytotoxicity against human HT-29 cells assessed as decrease in cell viability at 20 uM after 48 hrs by SRB method relative to control; type: functional
MCF7 = test: Cytotoxicity against human MCF7 cells assessed as decrease in cell viability at 20 uM after 48 hrs by SRB method relative to control; type: functional
[23] = Plasma concentration in mouse at 10 mg/kg, iv at 120 mins by LC-MS/MS method; type: ADME, organism-based; in short: as §1
A549 [24] = test: Cytotoxicity against human A549 cells assessed as cell viability at 34 uM after 48 hrs by trypan blue exclusion and LDH release; settings: A549, 48 h
U-87 MG [25] = test: Cytotoxicity against human U87 cells assessed as decrease in cell viability after 48 hrs by trypan blue exclusion and LDH release
T47D [26] = test: Cytotoxicity against human T47D cells assessed as decrease in cell viability after 48 hrs by trypan blue exclusion and LDH release
A549 [27] = test: Cytotoxicity against human A549 cells assessed as decrease in cell viability after 48 hrs by trypan blue exclusion and LDH release; settings: A549, 48 h
COLO 201 [28] = test: Cytotoxicity against human COLO201 cells assessed as cell viability at 34 uM after 48 hrs by trypan blue exclusion and LDH release; settings: COLO 201, 48 h
HT-29 [29] = test: Cytotoxicity against human HT-29 cells assessed as decrease in cell viability after 48 hrs by trypan blue exclusion and LDH release; settings: HT-29, 48 h
LN-229 [30] = test: Cytotoxicity against human LN229 cells assessed as decrease in cell viability after 48 hrs by trypan blue exclusion and LDH release; settings: LN-229, 48 h
NCI-H460 [31] = test: Cytotoxicity against human NCI-H460 cells assessed as cell viability at 34 uM after 48 hrs by trypan blue exclusion and LDH release; settings: NCI-H460, 48 h
COLO 201 [32] = test: Cytotoxicity against human COLO201 cells assessed as decrease in cell viability after 48 hrs by trypan blue exclusion and LDH release; settings: COLO 201, 48 h
MDA-MB-231 [33] = test: Cytotoxicity against human MDA-MB-231 cells assessed as decrease in cell viability after 48 hrs by trypan blue exclusion and LDH release; settings: MDA-MB-231, 48 h

Cmax [15]: 67 µM
Tmax [16]: 5 min
concentration at 1 h [17]: < 1 µM
concentration at 1 h [18]: 15 µM
Cmax [19]: 25 µM
Tmax [20]: 10 min
concentration at 2 h [23]: < 1 µM
SMILES: COc1cc(/C=C/c2ccc(O)cc2)cc(OC)c1 [PTEROSTILBENE]
pIC50 (NCI-H460 [1]): 4.77
pIC50 (BXPC-3 [2]): 4.51
pIC50 (PANC-1 [3]): 4.30
pIC50 [4]: 4.77
pIC50 (SK-MEL-2 [5]): 4.77
viability at 34 µM (MDA-MB-231 [6]): 90%
viability at 34 µM (T47D [7]): 91%
viability at 34 µM (HT-29 [8]): 96%
viability at 34 µM (BXPC-3 [9]): 97%
viability at 34 µM (PANC-1 [10]): 94%
viability at 34 µM [11]: 87%
viability at 34 µM (SK-MEL-2 [12]): 85%
viability at 34 µM (U-87 MG [13]): 103%
viability at 34 µM (LN-229 [14]): 98%
Activity (A-375): 30%
Activity (A549 [21]): 40%
Activity (HT-29 [22]): 10%
Activity (MCF7): 25%
viability at 34 µM (A549 [24]): 81%
pIC50 (U-87 MG [25]): 4.47
pIC50 (T47D [26]): 4.46
pIC50 (A549 [27]): 4.59
viability at 34 µM (COLO 201 [28]): 95%
pIC50 (HT-29 [29]): 4.55
pIC50 (LN-229 [30]): 4.85
viability at 34 µM (NCI-H460 [31]): 83%
pIC50 (COLO 201 [32]): 4.54
pIC50 (MDA-MB-231 [33]): 4.20
